Reference: paper PMC3424002 (ACS medicinal chemistry letters, 2012)
“Also recorded” adds a separate entry of the source.

Tests used:
[1] = target: rat mGluR5 (Rattus norvegicus, UniProt P31424); format: cell-based; conditions: for effect on IP1 levels / accumulation: in the absence of QA (agonist)
[2] = test system: mice; assay: Novel open-field test; format: in vivo, mouse; conditions: for locomotor activity / amount of time spent in the center of the novel open-field: i.p. 15 minutes prior to testing; for locomotor activity: Figure 3A; for amount of time spent in the center of the novel open-field: Figure 3B
Method in brief: (§1)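 Mice received test compound by ip injection 15 min before testing, with each compound compared against its own within-group vehicle cohort. Compounds were suspended in 2% ethanol, 10% Tween 80 and water; one reference NAM was instead dissolved in saline. Prototypical mGluR5 NAMs served as positive controls. There were 10–12 mice per dose, and data are means ± SEM analysed by one-way ANOVA with Bonferroni post hoc test.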

[3] = test system: mice; assay: Light-dark box test; format: in vivo, mouse; conditions: i.p. 15 minutes prior to testing; for proportion of time spent in the light compartment: Figure 3C; for number of compartment transitions: Figure 3D
Method in brief: as §1

[4] = test system: mice; assay: Mouse models of anxiety-like behaviors; format: in vivo; conditions: for doses giving statistically significant effects consistent with anxiolysis: i.p., open-field and light-dark box tests
[5] = test system: mGluR5; conditions: 10 mg/kg, mouse brain; cited from earlier work
[6] = target: mGluR5 (Rattus norvegicus, UniProt P31424); assay: Displacement of [3H]1; format: binding; conditions: ratio of Ki values versus 1 (MPEP)
[7] = test system: 63 additional receptors and ion channels; assay: Screening in 63 additional receptors and ion channels; format: binding; conditions: 100 nM; any of 63 additional receptors and ion channels

Sequence of rat mGluR5 (P31424 21-1203): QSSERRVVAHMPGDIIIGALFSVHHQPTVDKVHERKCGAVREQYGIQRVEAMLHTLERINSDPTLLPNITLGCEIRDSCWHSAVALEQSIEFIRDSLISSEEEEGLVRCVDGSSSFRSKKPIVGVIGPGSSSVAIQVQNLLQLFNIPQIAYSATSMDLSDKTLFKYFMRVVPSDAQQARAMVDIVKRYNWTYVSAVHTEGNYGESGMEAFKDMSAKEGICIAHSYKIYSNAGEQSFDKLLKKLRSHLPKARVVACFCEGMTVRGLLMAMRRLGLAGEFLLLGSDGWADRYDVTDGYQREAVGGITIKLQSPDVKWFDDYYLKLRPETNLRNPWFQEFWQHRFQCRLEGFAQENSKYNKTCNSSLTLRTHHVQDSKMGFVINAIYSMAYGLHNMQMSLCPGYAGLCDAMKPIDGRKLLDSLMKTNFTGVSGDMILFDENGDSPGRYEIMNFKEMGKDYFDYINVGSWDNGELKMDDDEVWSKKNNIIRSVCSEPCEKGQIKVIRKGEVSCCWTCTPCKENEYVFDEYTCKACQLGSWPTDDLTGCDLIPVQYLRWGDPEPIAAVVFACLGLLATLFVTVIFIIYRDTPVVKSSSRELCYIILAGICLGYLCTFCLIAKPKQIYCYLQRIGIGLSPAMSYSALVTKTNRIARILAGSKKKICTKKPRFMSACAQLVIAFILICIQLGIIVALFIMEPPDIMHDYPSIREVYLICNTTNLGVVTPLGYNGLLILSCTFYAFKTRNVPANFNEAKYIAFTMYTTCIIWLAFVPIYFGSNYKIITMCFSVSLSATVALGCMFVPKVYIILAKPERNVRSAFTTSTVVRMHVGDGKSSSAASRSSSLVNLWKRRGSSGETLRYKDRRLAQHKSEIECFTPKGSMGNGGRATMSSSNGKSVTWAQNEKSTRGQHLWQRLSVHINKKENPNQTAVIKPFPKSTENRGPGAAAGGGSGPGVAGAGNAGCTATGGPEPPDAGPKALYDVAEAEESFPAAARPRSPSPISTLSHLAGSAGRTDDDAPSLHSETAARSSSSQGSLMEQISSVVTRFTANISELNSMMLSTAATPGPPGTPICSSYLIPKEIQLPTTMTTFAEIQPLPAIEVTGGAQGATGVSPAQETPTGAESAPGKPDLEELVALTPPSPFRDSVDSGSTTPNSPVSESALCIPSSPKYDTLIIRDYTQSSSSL
Sequence of mGluR5 (Rattus norvegicus, UniProt P31424) (P31424 21-1203): as above

| Structure (SMILES) | effect on IP1 levels / accumulation [1] | overall / locomotor activity at the highest tested doses [2] | locomotor activity [2] | amount of time spent in the center of the novel open-field [2] | proportion of time spent in the light compartment [3] | number of compartment transitions [3] | anxiolytic effects at the highest tested doses [4] | doses giving statistically significant effects consistent with anxiolysis [4] [mg/kg] | mGluR5 receptor occupancy [5] | fold increase in mGluR5 binding affinity over compound 1 [6] | inhibition of binding at other targets [7] [%] | effect on IP1 levels (agonist) ([1]; agonist stimulation of mGluR5) |
| --- | --- | --- | --- | --- | --- | --- | --- | --- | --- | --- | --- | --- |
| Cc1cccc(C#Cc2ccccc2)n1 [Compound 1, 2-methyl-6-(phenylethynyl)pyridine, reference compound] | potently decreased IP1 levels from baseline; also recorded: dose-dependent inverse agonism | no corresponding loss of locomotor activity | dose-dependently increased | dose-dependently increased | dose-dependently increased | dose-dependently increased | loss of anxiolytic effects | 3 to 30 | full | – | – | – |
| Cc1nc(C#Cc2cccnc2)cs1 [Compound 2, 3-((2-methyl-1,3-thiazol-4-yl)ethynyl)pyridine, reference compound] | potently decreased IP1 levels from baseline; also recorded: dose-dependent inverse agonism | – | dose-dependently increased | dose-dependently increased | dose-dependently increased | dose-dependently increased | – | 10 | – | – | – | – |
| Cc1cccc(C#Cc2cc(F)cc(C#N)c2)n1 [Compound 7i] | potently decreased IP1 levels from baseline; also recorded: dose-dependent inverse agonism | no corresponding loss of locomotor activity | dose-dependently increased | dose-dependently increased | dose-dependently increased | dose-dependently increased | loss of anxiolytic effects | 0.3 | – | approximately 24 fold | < 13 | – |
| N#Cc1cc(F)cc(C#Cc2cccc(C#N)n2)c1 [Compound 7j] | potently decreased IP1 levels from baseline; also recorded: dose-dependent inverse agonism | depression in overall activity | dose-dependently increased | dose-dependently increased | dose-dependently increased | dose-dependently increased | loss of anxiolytic effects | 0.1 to 0.3 | – | – | – | – |
| N[C@@H](Cn1oc(=O)[nH]c1=O)C(=O)O [QA, quisqualic acid] | – | – | – | – | – | – | – | – | – | – | – | dose-dependently increased IP1 levels; also recorded: increased IP1 accumulation |
